Data from PubChem BioAssay.
The source made the active and inactive calls.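 The calls were made as follows, unless noted: active = GFP response above 150% of the DMSO level; inconclusive = fewer than 70 events counted for a yeast strain; inactive = the rest.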

What was measured:
[1] = RPL19A-GFP modulators, yeast TOR pathway, confirmation, cell-based, S. cerevisiae, flow cytometry, cherry picks, mother/daughter gates (AID 2270;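 active = GFP response below 50% of the DMSO control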); details: S. cerevisiae RPL19A-GFP strain, 3 h, at 10 µM, stronger effect = lower value, 100 = same GFP as DMSO wells
[2] = LAP4-GFP expression modulators in yeast, confirmation, cell-based, cherry picks, flow cytometry, mother/daughter gates (AID 2271;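 active = GFP response above 150% of the DMSO control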;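 also: ratio of sample to DMSO plate mean so 100% equals DMSO level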); details: S. cerevisiae LAP4-GFP strain, 3 h, at 10 µM, stronger effect = higher value, 100 means same as DMSO control
How it was run: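 Measured by: GFP by flow cytometry. Test system: GFP-fusion yeast strain. Input: yeast cells seeded at OD600 of 0.2. Timing: 30 °C, 3 h compound incubation, rotating. Buffer or medium: synthetic complete medium for yeast. Benchmarks: DMSO-only negative wells, rapamycin 400 ng/mL positive wells. Compound: 10 µM single dose.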

[3] = modulators of MEP2-GFP levels in yeast, confirmation, S. cerevisiae, flow cytometry GFP, cherry picks (AID 2272;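 active = GFP response above 150% of the DMSO control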;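 also: ratio of well signal to plate DMSO mean so 100% equals DMSO level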); details: S. cerevisiae MEP2-GFP strain, 3 h, at 10 µM, stronger effect = higher value
[4] = AGP1-GFP expression modulators, hit retest, confirmation, cell-based, flow cytometry, S. cerevisiae, cherry picks (AID 2273);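 also: median GFP channel fluorescence over the whole cell population gate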; details: S. cerevisiae AGP1-GFP strain, 3 h, at 10 µM
[5] = modulators of CIT2-GFP expression in yeast, confirmation, S. cerevisiae, GFP fusion, cherry picks, mother/daughter gates (AID 2274); details: S. cerevisiae CIT2-GFP strain, flow cytometry, 3 h, at 10 µM, stronger effect = higher value
[6] = measured here: daughter cell gate
[7] = measured here: mother cell gate
[8] = measured here: daughter cell gate response
[9] = measured here: mother cell gate response

| Compound | GFP response vs DMSO [1] | GFP response vs DMSO [1, 6] [%] | GFP response vs DMSO [1, 7] [%] | GFP response relative to DMSO [2] | GFP response relative to DMSO [2, 8] [%] | GFP response relative to DMSO [2, 9] [%] | GFP response vs DMSO [3] | GFP response, % of DMSO [4] | GFP response, % of DMSO [5] | GFP response, % of DMSO [5, 6] [%] | GFP response, % of DMSO [5, 7] [%] |
| --- | --- | --- | --- | --- | --- | --- | --- | --- | --- | --- | --- |
| CCC(C(=O)O)n1nc(-c2ccccc2)c2cc(Cl)ccc21 (stereo not drawn) | 98.7% (inactive) | 98.4 | 98.2 | 98.9% (inactive) | 96 | 99.5 | 99.3% (inactive) | 102% (inactive) | 101% (inactive) | 99.3 | 102 |
| Cc1ccc(NC(=O)ON=C2CCCC2)cc1 | 101% (inactive) | 104 | 93.5 | 122% (inactive) | 115 | 121 | 109% (inactive) | 68.9% (inactive) | 167% (active) | 150 | 167 |
| O=C(COC(=O)CCc1nc2ccccc2s1)Nc1nc(-c2ccccc2)cs1 | 101% (inactive) | 100 | 100 | 96.2% (inactive) | 98.7 | 97.2 | 100% (inactive) | 101% (inactive) | 102% (inactive) | 98.1 | 103 |
| CCCc1[nH]nc2c1C(c1ccc(Br)s1)C(C#N)=C(N)O2 (stereo not drawn) | 96.2% (inactive) | 96.7 | 95.4 | 137% (inactive) | 136 | 137 | 122% (inactive) | 105% (inactive) | 101% (inactive) | 101 | 102 |
| Cc1cc(C=C2C(=O)c3ccccc3C2=O)c(C)n1-c1cccc(C(=O)O)c1 | 100% (inactive) | 101 | 101 | 96.1% (inactive) | 98.2 | 95.1 | 101% (inactive) | 100% (inactive) | 112% (inactive) | 110 | 113 |
| Cc1ccc(-c2nnn(CC(=O)N(CC(=O)NC3CCCC3)c3ccc(F)cc3)n2)o1 | 97.4% (inactive) | 98.4 | 96.8 | 97% (inactive) | 95.9 | 96.2 | 99% (inactive) | 104% (inactive) | 100% (inactive) | 103 | 99.3 |
| Cc1cc(C)nc(/N=c2/ssnc2Cl)c1 | 88.7% (inactive) | 87.3 | 86.4 | 142% (inactive) | 131 | 143 | 107% (inactive) | 111% (inactive) | 124% (inactive) | 110 | 116 |
| COc1ccc(C(=O)NNC(=S)NC(=O)/C=C/c2cccs2)cc1 | 106% (inactive) | 109 | 104 | 201% (active) | 173 | 198 | 120% (inactive) | 121% (inactive) | 108% (inactive) | 112 | 100 |
